Test system: Plasmodium falciparum
Assay: In vitro antimalarial activity against Plasmodium falciparum Dd2
Type: functional, organism-based
Procedure, shortened: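 P. falciparum Dd2 grown in RPMI 1640 with 10% heat-treated human serum and 3 mg/l gentamycin, 0.3% parasitaemia, 2.5% haematocrit; compounds 0.3 to 100 μM. After 48 h, [8-³H]hypoxanthine added and incubated a further 18 h. Cells filtered, washed, and incorporated radioactivity counted by scintillation to give IC50.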

Row | SMILES | IC50 [nM]
1 | N=C(N)c1cccc(NC(=O)Nc2ccc(S(=O)(=O)NCc3cc(F)c(F)cc3F)cc2)c1 | 1800
2 | N=C(N)c1cccc(NC(=O)Nc2ccc(S(=O)(=O)Nc3ccc4ccccc4c3)cc2)c1 | 8200
3 | N=C(N)c1cccc(NC(=O)Nc2ccc(S(=O)(=O)NCc3ccc(F)c(F)c3)cc2)c1 | 1110
4 | N=C(N)c1cccc(NC(=O)Nc2ccc(S(=O)(=O)NCc3ccc(S(N)(=O)=O)cc3)cc2)c1 | 7
5 | N=C(N)c1cccc(NC(=O)Nc2ccc(S(=O)(=O)NCc3cccc(F)c3)cc2)c1 | 500
6 | N=C(N)c1cccc(NC(=O)Nc2ccc(S(=O)(=O)NCCO)cc2)c1 | 890
7 | N=C(N)c1cccc(NC(=O)Nc2ccc(S(=O)(=O)NCCN3CCOCC3)cc2)c1 | > 2500
8 | N=C(N)c1cccc(NC(=O)Nc2ccc(S(N)(=O)=O)cc2)c1 | > 4900
9 | N=C(N)c1cccc(NC(=O)Nc2ccc(S(=O)(=O)NCc3ccccc3F)cc2)c1 | 620
10 | N=C(N)c1ccc(NC(=O)Nc2cccc(S(=O)(=O)NCc3ccccc3)c2)cc1 | 410
11 | N=C(N)c1ccc(NC(=O)Nc2cccc(S(=O)(=O)NCc3c(F)ccc(F)c3F)c2)cc1 | 190
12 | N=C(N)c1cccc(NC(=O)Nc2cccc(S(=O)(=O)NCc3ccc(S(N)(=O)=O)cc3)c2)c1 | 980
13 | N=C(N)c1cccc(NC(=O)Nc2cccc(C(=N)N)c2)c1 [AMICARBALIDE] | 5
14 | CCCCNS(=O)(=O)c1ccc(NC(=O)Nc2cccc(C(=N)N)c2)cc1 | 3900
15 | N=C(N)c1cccc(NC(=O)Nc2ccc(S(=O)(=O)NCc3ccc(F)cc3)cc2)c1 | 320
16 | N=C(N)c1ccc(NC(=O)Nc2cccc(S(=O)(=O)NCc3ccc(S(N)(=O)=O)cc3)c2)cc1 | > 2500
17 | N=C(N)c1cccc(NC(=O)Nc2ccc(S(=O)(=O)N3CCc4ccccc4C3)cc2)c1 | 610
18 | N=C(N)c1cccc(NC(=O)Nc2ccc(S(=O)(=O)NCc3c(F)ccc(F)c3F)cc2)c1 | 17
19 | N=C(N)c1cccc(NC(=O)Nc2cccc(S(=O)(=O)NCc3c(F)ccc(F)c3F)c2)c1 | 250
20 | N=C(N)c1cccc(NC(=O)Nc2ccc(S(=O)(=O)Nc3ccccc3)cc2)c1 | 9000
21 | N=C(N)c1cccc(NC(=O)Nc2ccc(S(=O)(=O)Nc3cccc4ccccc34)cc2)c1 | 17000
22 | N=C(N)c1cccc(NC(=O)Nc2cccc(S(=O)(=O)NCc3ccccc3)c2)c1 | 6200
23 | N=C(N)c1ccc(NC(=O)Nc2ccc(S(=O)(=O)NCc3c(F)ccc(F)c3F)cc2)cc1 | 210
24 | N=C(N)c1cccc(NC(=O)Nc2ccc(S(=O)(=O)NCc3ccccc3)cc2)c1 | 450
25 | N=C(N)c1cccc(NC(=O)Nc2ccc(S(=O)(=O)NCc3ccc(F)cc3F)cc2)c1 | 1110
26 | N=C(N)c1ccc(NC(=O)Nc2ccc(S(=O)(=O)NCc3ccc(S(N)(=O)=O)cc3)cc2)cc1 | 90
27 | CNS(=O)(=O)c1ccc(NC(=O)Nc2cccc(C(=N)N)c2)cc1 | 3000
28 | N=C(N)c1ccc(NC(=O)Nc2ccc(S(=O)(=O)NCc3ccccc3)cc2)cc1 | 400
